The record followed here is ChEMBL document CHEMBL3871269, “Conjugates of podophyllotoxin and norcantharidin as dual inhibitors of topoisomeraseⅡ and protein phosphatase 2A” (Eur J Med Chem, 2016).

The structures appear in SMILES notation.

The first data set can be described thus: Cytotoxicity against human A549 cells measured after 48 hrs by MTT assay. The class given is functional, cell-based. The note with it: A549, 48 h. The essentials: (§1)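 MTT growth assay; cells seeded at 5×10³/well in RPMI1640 with 10% heat-inactivated FBS, attached 4–6 h, then exposed to five concentrations (0.01–100 μM, compounds dissolved in saline) for 48 h at 37 °C, 5% CO₂. MTT added for 4 h, formazan dissolved in DMSO, absorbance read at 490 nm. IC50 taken from log plot of percent of control versus concentration; means ± SD of triplicate experiments.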
For `COc1cc([C@@H]2c3cc4c(cc3[C@@H](NC(=O)[C@H](CC(C)C)N3C(=O)C5C6CCC(O6)C5C3=O)[C@H]3COC(=O)[C@H]23)OCO4)cc(OC)c1O` (stereo partly specified), half-maximal inhibition (IC50) required 8.11 µM.
The same measure, in the same setting: with `COc1cc([C@@H]2c3cc4c(cc3[C@@H](NC(=O)[C@H](Cc3cc5ccccc5[nH]3)N3C(=O)C5C6CCC(O6)C5C3=O)[C@H]3COC(=O)[C@H]23)OCO4)cc(OC)c1O` (stereo partly specified) the figure was 12 µM; with `COc1cc([C@@H]2c3cc4c(cc3[C@@H](NC(=O)[C@H](c3ccccc3)N3C(=O)C5C6CCC(O6)C5C3=O)[C@H]3COC(=O)[C@H]23)OCO4)cc(OC)c1O` (stereo partly specified), 7.03 µM.

A further data set can be described thus: Cytotoxicity against human HepG2 cells measured after 48 hrs by MTT assay. The class given is functional, cell-based. The following applies: HepG2, 48 h. In short, it runs like this:
as §1
For orientation: Tetrazolium assays rely on reduction of a dye to a coloured formazan, in cell work by metabolically active cells.
Take `COc1cc([C@@H]2c3cc4c(cc3[C@@H](NC(=O)[C@H](CC(C)C)N3C(=O)C5C6CCC(O6)C5C3=O)[C@H]3COC(=O)[C@H]23)OCO4)cc(OC)c1O` (stereo partly specified): half-maximal inhibition (IC50) required 10.5 µM.
The same measure, in the same setting: under `COc1cc([C@@H]2c3cc4c(cc3[C@@H](NC(=O)[C@H](Cc3cc5ccccc5[nH]3)N3C(=O)C5C6CCC(O6)C5C3=O)[C@H]3COC(=O)[C@H]23)OCO4)cc(OC)c1O` (stereo partly specified) stands 6.84 µM; under `COc1cc([C@@H]2c3cc4c(cc3[C@@H](NC(=O)[C@H](c3ccccc3)N3C(=O)C5C6CCC(O6)C5C3=O)[C@H]3COC(=O)[C@H]23)OCO4)cc(OC)c1O` (stereo partly specified), 1.98 µM.

A further data set in a line: Cytotoxicity against human HeLa cells measured after 48 hrs by MTT assay.
Conditions: not given
The class given is functional, cell-based. In short, it runs like this: as §1
`COc1cc([C@@H]2c3cc4c(cc3[C@@H](NC(=O)[C@H](CC(C)C)N3C(=O)C5C6CCC(O6)C5C3=O)[C@H]3COC(=O)[C@H]23)OCO4)cc(OC)c1O` (stereo partly specified): the half-maximal inhibitory concentration (IC50) (usually the concentration that gives 50% inhibition) is > 100 µM.
Compound `COc1cc([C@@H]2c3cc4c(cc3[C@@H](NC(=O)[C@H](Cc3cc5ccccc5[nH]3)N3C(=O)C5C6CCC(O6)C5C3=O)[C@H]3COC(=O)[C@H]23)OCO4)cc(OC)c1O` (stereo partly specified) returned an IC50 of 2.35 µM.
Turning to `COc1cc([C@@H]2c3cc4c(cc3[C@@H](NC(=O)[C@H](c3ccccc3)N3C(=O)C5C6CCC(O6)C5C3=O)[C@H]3COC(=O)[C@H]23)OCO4)cc(OC)c1O` (stereo partly specified), the midpoint of inhibition, the IC50, lay at 28.5 µM.

Another data set in a line: Cytotoxicity against human HCT8 cells measured after 48 hrs by MTT assay. The class given is functional, cell-based. The following applies: HCT-8, 48 h. The essentials: as §1
In turn, `COc1cc([C@@H]2c3cc4c(cc3[C@@H](NC(=O)[C@H](CC(C)C)N3C(=O)C5C6CCC(O6)C5C3=O)[C@H]3COC(=O)[C@H]23)OCO4)cc(OC)c1O` (stereo partly specified) came in with a 50% inhibitory concentration (IC50) of 21.4 µM.
On the same count and under the same terms, under `COc1cc([C@@H]2c3cc4c(cc3[C@@H](NC(=O)[C@H](Cc3cc5ccccc5[nH]3)N3C(=O)C5C6CCC(O6)C5C3=O)[C@H]3COC(=O)[C@H]23)OCO4)cc(OC)c1O` (stereo partly specified) stands 15.2 µM; under `COc1cc([C@@H]2c3cc4c(cc3[C@@H](NC(=O)[C@H](c3ccccc3)N3C(=O)C5C6CCC(O6)C5C3=O)[C@H]3COC(=O)[C@H]23)OCO4)cc(OC)c1O` (stereo partly specified), 15.3 µM.

The next data set is described as follows: Cytotoxicity against human WI38 cells measured after 48 hrs by MTT assay. The class given is toxicity, cell-based, WI-38.
Conditions: not given
The essentials:
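MTT growth inhibition in WI-38 lung fibroblasts. Cells seeded at 5×10³/well in RPMI1640 with 10% heat-inactivated FBS, attached 4–6 h, then exposed 48 h at 37 °C, 5% CO₂ to five concentrations (0.01–100 μM, saline-dissolved). MTT 4 h, DMSO solubilisation, A490. IC50 from log plot of percent control vs concentration; triplicate, mean ± SD.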
In turn, `COc1cc([C@@H]2c3cc4c(cc3[C@@H](NC(=O)[C@H](CC(C)C)N3C(=O)C5C6CCC(O6)C5C3=O)[C@H]3COC(=O)[C@H]23)OCO4)cc(OC)c1O` (stereo partly specified) returned a half-inhibitory concentration (IC50) at 48 h of 21.9 µM.
For the compound `COc1cc([C@@H]2c3cc4c(cc3[C@@H](NC(=O)[C@H](Cc3cc5ccccc5[nH]3)N3C(=O)C5C6CCC(O6)C5C3=O)[C@H]3COC(=O)[C@H]23)OCO4)cc(OC)c1O` (stereo partly specified), the IC50 at 48 h came to 72.4 µM.
As for `COc1cc([C@@H]2c3cc4c(cc3[C@@H](NC(=O)[C@H](c3ccccc3)N3C(=O)C5C6CCC(O6)C5C3=O)[C@H]3COC(=O)[C@H]23)OCO4)cc(OC)c1O` (stereo partly specified), the IC50 at 48 h came to 26.7 µM.

A short description of a further data set: Octanol-water partition coefficient, log P of the compound. The note with it: read-out: logP. The class given is physicochemical. The essentials: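 Partition coefficient P = compound concentration in 1-octanol / compound concentration in water.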
`COc1cc([C@@H]2c3cc4c(cc3[C@@H](NC(=O)[C@H](CC(C)C)N3C(=O)C5C6CCC(O6)C5C3=O)[C@H]3COC(=O)[C@H]23)OCO4)cc(OC)c1O` (stereo partly specified): the log partition coefficient (logP) (in general, a log measure of how a compound divides between an organic and an aqueous phase) is 1.83.
Still for that read-out and setting: under `COc1cc([C@@H]2c3cc4c(cc3[C@@H](NC(=O)[C@H](Cc3cc5ccccc5[nH]3)N3C(=O)C5C6CCC(O6)C5C3=O)[C@H]3COC(=O)[C@H]23)OCO4)cc(OC)c1O` (stereo partly specified) stands 1.69.
With `COc1cc([C@@H]2c3cc4c(cc3[C@@H](NC(=O)[C@H](c3ccccc3)N3C(=O)C5C6CCC(O6)C5C3=O)[C@H]3COC(=O)[C@H]23)OCO4)cc(OC)c1O` (stereo partly specified), the lipophilicity (logP) turned out to be 1.99.

A further data set in a line: Inhibition of human RBC PP2A assessed as reduction in free phosphate ion release using Lys-Arg-pThr-Ile-Arg as substrate preincubated for 10 mins followed by substrate addition measured after 60 mins by malachite green method.
Conditions: not given
The essentials: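 Purified PP2A (0.6 mU/well) preincubated with inhibitor 10 min at 37 °C. Reaction started with 200 μM Lys-Arg-pThr-Ile-Arg in 50 mM Tris-HCl pH 7.0, 100 μM CaCl₂; 60 min at room temperature. Released phosphate read by malachite green at 650 nm after 10 min; enzyme-plus-buffer blanks. IC50 from dose–response; mean of three independent experiments in duplicate.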
On to `COc1cc([C@@H]2c3cc4c(cc3[C@@H](NC(=O)[C@H](CC(C)C)N3C(=O)C5C6CCC(O6)C5C3=O)[C@H]3COC(=O)[C@H]23)OCO4)cc(OC)c1O` (stereo partly specified), for which the half-inhibitory concentration (IC50) was > 100 µM.
For the compound `COc1cc([C@@H]2c3cc4c(cc3[C@@H](NC(=O)[C@H](Cc3cc5ccccc5[nH]3)N3C(=O)C5C6CCC(O6)C5C3=O)[C@H]3COC(=O)[C@H]23)OCO4)cc(OC)c1O` (stereo partly specified), the half-inhibitory concentration (IC50) is 58.3 µM.
Consider `COc1cc([C@@H]2c3cc4c(cc3[C@@H](NC(=O)[C@H](c3ccccc3)N3C(=O)C5C6CCC(O6)C5C3=O)[C@H]3COC(=O)[C@H]23)OCO4)cc(OC)c1O` (stereo partly specified), for which the IC50 was > 100 µM.
